# Compound activity from PubChem.
# An excerpt weighted towards active compounds, which were near 2.7% of everything screened.
# BB579 growth dn: chemicals that inhibit yeast BB579 growth in restrictive medium (lifespan-shortening candidates). 0.51% of 140,000 active. AID 804. S. cerevisiae BB579 growth, OD615, 48 h. inhibition, % at 10 µM;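 active = inhibition above a set limit, 3 SD over the mean compound inhibition, cut at about 44% in these data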
#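 Detection: OD615 turbidity measurement; Material: Saccharomyces cerevisiae DeaD strain BB579, replicative lifespan model yeast; Timing: 48 h exposure, 30 °C; Doses: single 10 µM dose; Medium: CSMM-D restrictive synthetic medium containing dextrose (glucose); Controls: amphotericin B at 10 µg/mL as positive control.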
# Yeast life ext: extends the lifespan of yeast. inhibition of the nicotinamide effect, % at 10 µM. S. cerevisiae growth with nicotinamide, OD615; deaD strain in restrictive glucose medium. AID 775. 0.68% of 130,000 active;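 active = inhibition above a set limit, placed 3 SD over the median of all compounds, cut at about 26% in these data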;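 note: 0% = nicotinamide-treated wells and 100% = cells grown without nicotinamide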
#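 System: DeaD-strain S. cerevisiae / Buffer or medium: CSMM-D, restrictive glucose (dextrose) synthetic minimal medium / Probe or stimulus: nicotinamide, 1.5 mM, co-present with compound / Compound: one concentration, 10 µM, DMSO 0.25% / Incubation: 48 h compound exposure at 30 °C, humidified / Technique: optical density (absorbance) at 615 nm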
# SDO1 yeast rescue: restores growth of sdo1-depleted yeast. z-score at 10 µM. S. cerevisiae sdo1-depleted JHY4D growth rescue, OD600 30 h; hits give high values; pdr5 snq2 efflux-pump mutant strain. AID 817. 0.21% of 140,000 active;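 active = z-score above 3 at both the 24 hr and the 30 hr optical density reads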;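 note: z-score against mean and SD of all compound wells on the same plate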
# RAM network inh: inhibitors of the yeast RAM network; 1.8% of 190,000 active; S. cerevisiae dse1pr::URA3 reporter, 5-FOA growth OD615, 2 d; analog-sensitive cbk1-as2 kinase mutant strain; inhibition, % at 50 µM; AID 868;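 active = inhibition above a set limit, 3 SD over mean compound inhibition, cut at about 8.4% in these data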;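 note: 0% = DMSO-only wells with no growth and 100% = 10 µM 1-NA-PP1 full growth; inhibition rescues growth on 5-FOA so higher OD means more RAM inhibition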
# Starred values were filed as active, the others as inactive; x = no result given.
SMILES,BB579 growth dn,Yeast life ext,SDO1 yeast rescue,RAM network inh
O=c1[nH]c2ccccc2nc1C(Cl)c1ccccc1 (stereo not drawn),-42,37*,1,-1
Cc1ccc(-n2c(Cl)c(Cl)nc(Cl)c2=O)cc1,100*,-9,-1.8,0
COc1cc(OC)cc(-n2nnnc2SCC(=O)N2CCCc3ccccc32)c1,-22,-33,-1.1,8.9*
CC(=O)/C=C/n1c(=S)oc2ccccc21,21,39*,-0.55,-1
O=C(O)c1ccccc1Nc1ccc([N+](=O)[O-])cc1,95*,-5,-0.63,1
O=C(NCc1ccccc1)c1cccc(COc2cccc(Cl)c2)c1,-34,-11,-1,9.2*
CC(=O)Nc1ccc(NC(=O)Cc2ccc(S(=O)(=O)N3CCCCC3)s2)cc1,-44,-1,-0.67,1
O=C(COC(=O)c1cc([N+](=O)[O-])ccc1NCCO)c1ccccc1,10,-2,0.57,3
CCOC(=O)C1CCCCN1C(=O)CCc1c(C)nc2cc(-c3ccccc3)nn2c1C (stereo not drawn),48*,10,-1.8,0
COc1ccc(-c2cc(C(F)(F)F)nc(N3CCCCCC3)n2)cc1,-56,-9,-0.16,8.7*
CC(=O)C1C(c2ccc(OC(F)F)cc2)NC(=O)NC1(O)C(F)(F)F (stereo not drawn),-21,-4,1,0
CC[n+]1c(/C=C2\C=C(C)CC(C)C2)sc2ccccc21 (stereo not drawn),-28,27*,-0.95,1
COC(=O)c1ccc(Cl)c(-c2ccc(/C=N/NC(=O)Nc3ccccc3)o2)c1,-66,-13,0.16,9.0*
COc1cc(S(=O)(=O)n2nnc3ccccc32)c(OC)cc1Cl,-17,x,-1.6,1
COc1ccc(OC)c(C2C(C(C)=O)=C(O)C(=O)N2Cc2cccnc2)c1 (stereo not drawn),-27,82*,1.1,2
COc1c(C(=O)Nc2ccc3[nH]c(=O)[nH]c3c2)cc2ccccc2c1Br,x,x,x,3
CCOc1ccc(N=C(C)c2ccccc2O)cc1,-24,-10,1.1,1
Nn1c(=O)c2ccccc2n2c(SCc3ccccc3)nnc12,-9,-12,-0.37,3
CC(=O)NCCOC(=O)Nc1cccnc1,-24,14,1.1,1
Cc1c(C(=O)O)cccc1-c1ccc(/C=N/Nc2ccc(Br)cc2)o1,44*,-6,-0.81,2
CCC(C)NC(=O)C1(NC(=O)Nc2ccccc2)CCCCC1 (stereo not drawn),x,x,x,5
O=C1CCCN1CCC12CC3CC(CC(C3)C1)C2,x,x,x,0
Cc1nn(-c2cc(N3CCCCC3)ccc2N)c(=O)c2ccccc12,-18,x,1.6,-1
CC(C)(C)n1nc(-c2ccc(F)cc2)c2c(N)ncnc21,88*,-6,-2.7,0
O=C(c1ccc(Cl)cc1)C(Cn1cncn1)C(Sc1ccccc1)c1ccccc1 (stereo not drawn),-70,2,-1.9,9.8*
SMILES,BB579 growth dn,Yeast life ext,SDO1 yeast rescue,RAM network inh
COCCNC(=O)C(c1cccc(OC)c1)N(Cc1cccs1)C(=O)Cn1nnc2ccccc21 (stereo not drawn),-15,-3,1.2,8.6*
CN1OC(c2ccccc2)=C(CO)C1c1ccccc1 (stereo not drawn),-34,51*,0.12,1
Cc1ccc(C(=O)N2CCc3ccccc32)cc1NC(=O)c1ccco1,x,x,x,0
N#CCCN(Cc1cccnc1)C(=S)Nc1ccccc1Cl,x,x,x,-1
O=C(c1cccs1)n1nc(-c2ccco2)nc1SCc1ccccc1,-42,-5,-0.72,10*
Cc1ccc2nc(/C(C#N)=C\c3ccc([N+](=O)[O-])o3)[nH]c2c1,99*,-22,-2.2,-1
O=C(O)Cc1ccc(C(=O)c2ccc(Cl)cc2Cl)s1,x,x,x,-1
CCc1ccc(OCc2nnc(SCC(=O)N3CCN(c4ccccc4)CC3)o2)cc1,-35,x,-0.63,8.4*
CCN(CC)S(=O)(=O)c1cccc(NC(=O)c2ccc(Br)cc2)c1,x,x,x,9.7*
COc1cccc2sc(Nc3nnc(-c4ccc(F)cc4)o3)nc12,-27,3,-0.08,0
COc1ccccc1CN1C[C@@H]2C[C@@H](c3cccc(O)c3)N3CCC[C@@]23C1=O,x,x,x,-2
Cc1cc(=O)oc2cc(OC(=O)CCCCCN3C(=O)c4ccccc4C3=O)ccc12,-50,32*,0.66,6
CCCOc1ccc(-c2c(C(=O)N/N=C/c3ccc(OC)cc3)nnn2-c2nonc2N)cc1,-17,3,-0.3,8
O=C(CSc1nc2ccccc2s1)Nc1ccc(Cl)c(S(=O)(=O)N2CCOCC2)c1,-51,3,-0.17,9.9*
COc1cccc2c(=O)c3c(cnn3C)n(C)c12,74*,-20,2.3,-1
CCOC(=O)C1=NNC2(c3ccccc3)C(=O)N(c3cccc(Br)c3)C(=O)C12 (stereo not drawn),-62,2,0.36,0
c1cnc2c(c1)ccc1cccnc12,99*,-9,-0.96,0
Cn1c(SCC(=O)c2c(N)n(C)c(=O)n(C)c2=O)nnc1-c1ccccc1F,x,x,x,2
Cc1nn(-c2ccc(F)cc2)c(Cl)c1/C=C1\C(=O)Nc2ccccc21,-31,-1,-2,8.6*
Cc1ccccc1-n1nnnc1SC(C)C(=O)NC1CCCc2ccccc21 (stereo not drawn),-23,6,-0.79,2
COc1ccc(CC2S/C(=N/N=C/c3ccc(O)cc3)NC2=O)cc1 (stereo not drawn),x,x,x,5
O=[N+]([O-])c1ccc(C=Nc2ccc(Cl)c([N+](=O)[O-])c2)s1,x,x,x,-1
Cc1cc(C(=O)COC(=O)CC2Sc3ccccc3NC2=O)c(C)n1-c1ccc2c(c1)OCO2 (stereo not drawn),-24,4,1.1,3
O=C(CSc1nnc(SCc2ccccc2)s1)NNC(=S)Nc1ccccc1,-34,1,0.3,10*
COc1ccc(CN2C(=O)c3ccccc3C(/C=N/OCc3ccc(Cl)cc3)C2=O)cc1 (stereo not drawn),-32,-3,0.28,10*
SMILES,BB579 growth dn,Yeast life ext,SDO1 yeast rescue,RAM network inh
COc1ccc2c(c1)-c1nc(/N=C/c3c(O)ccc4ccccc34)sc1CC2,-55,30*,-0.02,1
COc1ccc(N2C(=O)CSC23CCCCC3)cc1,-8,0,0,1
Cc1ccc(-c2nnc(SCC#CCOC(=O)c3cccs3)o2)cc1,-17,-3,-0.8,5
O=C(CCc1nc2ccccc2s1)c1ccccc1,-9,-6,0.39,2
COCCN(CCOC)S(=O)(=O)c1ccc(C(=O)Nc2sc3c(c2C(N)=O)CCCCC3)cc1,-34,40*,-0.38,0
OCCC1CN(Cc2cccc3nonc23)CCN1C1CCCCC1 (stereo not drawn),x,x,x,1
CCOC(=O)c1cnc(SC)nc1Oc1cccc(NS(=O)(=O)c2ccc(Cl)cc2)c1,-62,7,0.5,9.2*
COC(=O)c1sc2ncn(-n3c(C)ccc3C)c(=O)c2c1C,-73,85*,-0.42,1
Cc1ccccc1OCC(=O)OC(C(=O)c1ccccc1)c1ccccc1 (stereo not drawn),-35,-2,-0.33,10*
